In ChEMBL document CHEMBL1811814, “Synthesis and evaluation of indole, pyrazole, chromone and pyrimidine based conjugates for tumor growth inhibitory activities--development of highly efficacious cytotoxic agents” (Eur J Med Chem, 2010):

Key:
Format in all cases: functional
HCT-15 = assay: Growth inhibition of human HCT15 cells
KM12 = assay: Growth inhibition of human KM12 cells
SW-620 = assay: Growth inhibition of human SW620 cells
SF-295 [1] = assay: Growth inhibition of human SF295 cells
SF-539 = assay: Growth inhibition of human SF539 cells
SNB-19 [2] = assay: Growth inhibition of human SNB19 cells
SNB-75 = assay: Growth inhibition of human SNB75 cells
SK-MEL-5 = assay: Growth inhibition of human SK-MEL-5 cells
UACC-257 = assay: Growth inhibition of human UACC257 cells
IGROV-1 [3] = assay: Growth inhibition of human IGROV1 cells
Summary of the method: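 Follow-up panel testing at five concentrations (10^-4, 10^-5, 10^-6, 10^-7 and 10^-8 M) across the 60 human tumor cell lines. GI50 was obtained for each line from the concentration-response data, with the panel average GI50 also reported.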

OVCAR-3 = assay: Growth inhibition of human OVCAR3 cells
OVCAR-4 = assay: Growth inhibition of human OVCAR4 cells
OVCAR-8 = assay: Growth inhibition of human OVCAR8 cells
NCI/ADR-RES [4] = assay: Growth inhibition of human NCI/ADR-RES cells
CAKI-1 [5] = assay: Growth inhibition of human Caki1 cells
SN12C [6] = assay: Growth inhibition of human SN12C cells
TK-10 = assay: Growth inhibition of human TK10 cells
MDA-MB-231 [7] = assay: Growth inhibition of human MDA-MB-231 cells
[8] = Growth inhibition of human Hs 578T cells
MDA-MB-468 = assay: Growth inhibition of human MDA-MB-468 cells
K562 = assay: Growth inhibition of human K562 cells assessed tumor cell growth at 10^-5 M; parameters: scale not given: the % may be the effect or the level left
Summary of the method: (§1)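 NCI 60-human-tumor-cell-line panel screen. Each compound was tested at a single concentration of 10^-5 M, and percent growth of tumor cells was recorded for each cell line. Growth inhibition was expressed from these percent-growth values.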

MOLT-4 = assay: Growth inhibition of human MOLT4 cells assessed tumor cell growth at 10^-5 M; parameters: scale not given: the % may be the effect or the level left; summary of the method: as §1
SR = assay: Growth inhibition of human SR cells assessed tumor cell growth at 10^-5 M; parameters: scale not given: the % may be the effect or the level left
Summary of the method: (§2)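 Single-dose screen at 10^-5 M across the 60 human tumor cell line panel, run to NCI standards. The value is the percent growth of each cell line in the presence of compound. Compounds active at this dose moved on to five-concentration testing (10^-4 to 10^-8 M).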

NCI-H23 = assay: Growth inhibition of human NCI-H23 cells assessed tumor cell growth at 10^-5 M; parameters: scale not given: the % may be the effect or the level left; summary of the method: as §1
NCI-H460 [9] = assay: Growth inhibition of human NCI-H460 cells assessed tumor cell growth at 10^-5 M; parameters: scale not given: the % may be the effect or the level left; summary of the method: as §1
HCC 2998 = assay: Growth inhibition of human HCC2998 cells assessed tumor cell growth at 10^-5 M; parameters: scale not given: the % may be the effect or the level left; summary of the method: as §1
HCT-116 = assay: Growth inhibition of human HCT116 cells assessed tumor cell growth at 10^-5 M; parameters: scale not given: the % may be the effect or the level left; summary of the method: as §1
SF-295 [10] = assay: Growth inhibition of human SF295 cells assessed tumor cell growth at 10^-5 M; parameters: scale not given: the % may be the effect or the level left; summary of the method: as §1
SNB-19 [11] = assay: Growth inhibition of human SNB19 cells assessed tumor cell growth at 10^-5 M; parameters: scale not given: the % may be the effect or the level left; summary of the method: as §2
LOX IMVI = assay: Growth inhibition of human LOXIMVI cells assessed tumor cell growth at 10^-5 M; parameters: scale not given: the % may be the effect or the level left; summary of the method: as §1
Malme-3M = assay: Growth inhibition of human MALME-3M cells assessed tumor cell growth at 10^-5 M; parameters: scale not given: the % may be the effect or the level left; summary of the method: as §1
M14 = assay: Growth inhibition of human M14 cells assessed tumor cell growth at 10^-5 M; parameters: scale not given: the % may be the effect or the level left; summary of the method: as §1
MDA-MB-435 = assay: Growth inhibition of human MDA-MB-435 cells assessed tumor cell growth at 10^-5 M; parameters: scale not given: the % may be the effect or the level left; summary of the method: as §1
SK-MEL-2 = assay: Growth inhibition of human SK-MEL-2 cells assessed tumor cell growth at 10^-5 M; parameters: scale not given: the % may be the effect or the level left; summary of the method: as §1
SK-MEL-28 = assay: Growth inhibition of human SK-MEL-28 cells assessed tumor cell growth at 10^-5 M; parameters: scale not given: the % may be the effect or the level left; summary of the method: as §1
IGROV-1 [12] = assay: Growth inhibition of human IGROV1 cells assessed tumor cell growth at 10^-5 M; parameters: scale not given: the % may be the effect or the level left; summary of the method: as §1
NCI/ADR-RES [13] = assay: Growth inhibition of human NCI/ADR-RES cells assessed tumor cell growth at 10^-5 M; parameters: scale not given: the % may be the effect or the level left; summary of the method: as §1
786-0 = assay: Growth inhibition of human 786-0 cells assessed tumor cell growth at 10^-5 M; parameters: scale not given: the % may be the effect or the level left; summary of the method: as §1
CAKI-1 [14] = assay: Growth inhibition of human Caki1 cells assessed tumor cell growth at 10^-5 M; parameters: scale not given: the % may be the effect or the level left; summary of the method: as §1
RXF 393 = assay: Growth inhibition of human RXF393 cells assessed tumor cell growth at 10^-5 M; parameters: scale not given: the % may be the effect or the level left; summary of the method: as §1
SN12C [15] = assay: Growth inhibition of human SN12C cells assessed tumor cell growth at 10^-5 M; parameters: scale not given: the % may be the effect or the level left; summary of the method: as §1
UO-31 = assay: Growth inhibition of human UO31 cells assessed tumor cell growth at 10^-5 M; parameters: scale not given: the % may be the effect or the level left; summary of the method: as §2
DU-145 = assay: Growth inhibition of human DU145 cells assessed tumor cell growth at 10^-5 M; parameters: scale not given: the % may be the effect or the level left; summary of the method: as §1
MDA-MB-231 [16] = assay: Growth inhibition of human MDA-MB-231 cells assessed tumor cell growth at 10^-5 M; parameters: scale not given: the % may be the effect or the level left; summary of the method: as §1
[17] = Growth inhibition of human RPMI8266 cells
EKVX = assay: Growth inhibition of human EKVX cells
HOP-62 = assay: Growth inhibition of human HOP62 cells
NCI-H322M = assay: Growth inhibition of human NCI-H322M cells
NCI-H460 [18] = assay: Growth inhibition of human NCI-H460 cells
NCI-H522 = assay: Growth inhibition of human NCI-H522 cells
COLO 205 = assay: Growth inhibition of human COLO205 cells
[19] = read-out: LC50 (the source's name)

With `O=C1/C(=C\c2ccccn2)c2ccccc2N1c1c(Cl)cccc1Cl` as the compound, how does the GI50 (HCT-15) read?
The GI50 was 2000 nM.

And the CC50 (HCT-15; [19])?
The CC50 was 28.8 µM.

And the GI50 (KM12)?
The GI50 was 1800 nM.

What about the CC50 (KM12; [19]) of the same compound?
Its CC50 is 6.3 µM.

And the GI50 (SW-620)?
Its GI50 is 1900 nM.

What about the CC50 (SW-620; [19]) of the same compound?
The CC50 was 6.7 µM.

And the GI50 (SF-295 [1])?
Its GI50 is 1700 nM.

And the CC50 (SF-295 [1]; [19])?
Its CC50 is 13.8 µM.

And the GI50 (SF-539)?
The GI50 was 2400 nM.

And the CC50 (SF-539; [19])?
Its CC50 is over 100 µM.

What about the GI50 (SNB-19 [2]) of the same compound?
Its GI50 is 2200 nM.

And the CC50 (SNB-19 [2]; [19])?
The CC50 was 32.3 µM.

What about the GI50 (SNB-75) of the same compound?
Its GI50 is 1400 nM.

And the CC50 (SNB-75; [19])?
The CC50 was 32.3 µM.

What about the GI50 (SK-MEL-5) of the same compound?
The GI50 was 1600 nM.

And the CC50 (SK-MEL-5; [19])?
Its CC50 is 5.7 µM.

What about the GI50 (UACC-257) of the same compound?
Its GI50 is 1700 nM.

What about the CC50 (UACC-257; [19]) of the same compound?
The CC50 was 18.2 µM.

And the GI50 (IGROV-1 [3])?
The GI50 was 1700 nM.

What about the GI50 (OVCAR-3) of the same compound?
Its GI50 is 1700 nM.

What about the CC50 (OVCAR-3; [19]) of the same compound?
The CC50 was 6.9 µM.

And the GI50 (OVCAR-4)?
The GI50 was 3.7 µM.

What about the CC50 (OVCAR-4; [19]) of the same compound?
Its CC50 is over 100 µM.

What about the GI50 (OVCAR-8) of the same compound?
The GI50 was 2100 nM.

And the CC50 (OVCAR-8; [19])?
The CC50 was over 100 µM.

What about the GI50 (NCI/ADR-RES [4]) of the same compound?
Its GI50 is 3000 nM.

And the CC50 (NCI/ADR-RES [4]; [19])?
The CC50 was over 100 µM.

What about the GI50 (CAKI-1 [5]) of the same compound?
Its GI50 is 1300 nM.

What about the CC50 (CAKI-1 [5]; [19]) of the same compound?
Its CC50 is 7.4 µM.

And the GI50 (SN12C [6])?
The GI50 was 2200 nM.

What about the CC50 (SN12C [6]; [19]) of the same compound?
The CC50 was 58.8 µM.

And the GI50 (TK-10)?
Its GI50 is 3000 nM.

What about the CC50 (TK-10; [19]) of the same compound?
The CC50 was 50.1 µM.

And the GI50 (MDA-MB-231 [7])?
Its GI50 is 2000 nM.

What about the CC50 (MDA-MB-231 [7]; [19]) of the same compound?
The CC50 was 29.5 µM.

What about the GI50 [8] of the same compound?
The GI50 was 5.6 µM.

And the CC50 [8, 19]?
The CC50 was over 100 µM.

And the GI50 (MDA-MB-468)?
The GI50 was 900 nM.

And the CC50 (MDA-MB-468; [19])?
The CC50 was 7.4 µM.

And the Activity (K562)?
Its Activity is 9.42%.

And the Activity (MOLT-4)?
Its Activity is 3.8%.

What about the Activity (SR) of the same compound?
The Activity was -4.3%.

What about the Activity (NCI-H23) of the same compound?
The Activity was 12.97%.

And the Activity (NCI-H460 [9])?
Its Activity is -29.25%.

What about the Activity (HCC 2998) of the same compound?
The Activity was -82.08%.

What about the Activity (HCT-116) of the same compound?
Its Activity is -94.37%.

And the Activity (SF-295 [10])?
The Activity was 12.33%.

And the Activity (SNB-19 [11])?
Its Activity is 34.85%.

And the Activity (LOX IMVI)?
The Activity was -89.2%.

And the Activity (Malme-3M)?
The Activity was 67.26%.

And the Activity (M14)?
The Activity was -43.6%.

And the Activity (MDA-MB-435)?
Its Activity is -5.05%.

And the Activity (SK-MEL-2)?
Its Activity is 48.8%.

What about the Activity (SK-MEL-28) of the same compound?
The Activity was -10.05%.

And the Activity (IGROV-1 [12])?
Its Activity is 8.25%.

What about the Activity (NCI/ADR-RES [13]) of the same compound?
The Activity was -26.73%.

What about the Activity (786-0) of the same compound?
Its Activity is -81.44%.

What about the Activity (CAKI-1 [14]) of the same compound?
The Activity was -1.37%.

What about the Activity (RXF 393) of the same compound?
Its Activity is -35.21%.

What about the Activity (SN12C [15]) of the same compound?
Its Activity is 18.08%.

And the Activity (UO-31)?
The Activity was 16.75%.

And the Activity (DU-145)?
Its Activity is -0.09%.

And the Activity (MDA-MB-231 [16])?
The Activity was 15.7%.

What about the GI50 [17] of the same compound?
The GI50 was 2200 nM.

And the CC50 [17, 19]?
The CC50 was over 100 µM.

What about the GI50 (EKVX) of the same compound?
Its GI50 is 2000 nM.

And the CC50 (EKVX; [19])?
The CC50 was over 100 µM.

And the GI50 (HOP-62)?
Its GI50 is 2300 nM.

What about the CC50 (HOP-62; [19]) of the same compound?
Its CC50 is 89.1 µM.

And the GI50 (NCI-H322M)?
The GI50 was 2800 nM.

What about the CC50 (NCI-H322M; [19]) of the same compound?
The CC50 was 28.8 µM.

And the GI50 (NCI-H460 [18])?
The GI50 was 1800 nM.

And the CC50 (NCI-H460 [18]; [19])?
Its CC50 is 7 µM.

What about the GI50 (NCI-H522) of the same compound?
The GI50 was 1600 nM.

What about the LC50 (concentration killing 50% of cells) (NCI-H522) of the same compound?
The LC50 (concentration killing 50% of cells) was 7.5 µM.

What about the GI50 (COLO 205) of the same compound?
The GI50 was 2300 nM.

And the LC50 (COLO 205)?
Its LC50 is over 100 µM.
